Experimental data from ChEMBL document CHEMBL4190330, “Discovery of Potent and Selective A2A Antagonists with Efficacy in Animal Models of Parkinson's Disease and Depression” (ACS Med Chem Lett, 2017).

Assays:
[1] = target: T1, Adenosine receptor A1 (Homo sapiens) (UniProt P30542); test: Displacement of [3H]-DPCPX from human A1 receptor expressed in HEK293 cell membranes at 1 uM after 90 mins radioligand binding assay relative to control
T1 sequence (whole entry): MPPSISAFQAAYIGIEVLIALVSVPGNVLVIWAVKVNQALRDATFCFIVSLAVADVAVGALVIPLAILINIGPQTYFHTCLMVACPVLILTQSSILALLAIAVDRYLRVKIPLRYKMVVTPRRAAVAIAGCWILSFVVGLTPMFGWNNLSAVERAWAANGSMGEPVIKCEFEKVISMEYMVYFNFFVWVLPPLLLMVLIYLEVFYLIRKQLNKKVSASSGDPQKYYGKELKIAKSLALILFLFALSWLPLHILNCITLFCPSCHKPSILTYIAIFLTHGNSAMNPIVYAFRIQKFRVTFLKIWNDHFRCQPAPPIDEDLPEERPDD

Adenosine receptor A2a [2] = target: T2, Adenosine receptor A2a (Homo sapiens, UniProt P29274); test: Displacement of [3H]ZM241385 from human A2A receptor expressed in HEK293 cell membranes after 90 mins radioligand binding assay
In short: (§1)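 Membranes from HEK-293 cells overexpressing the relevant human adenosine receptor subtype; all points in triplicate; Ki derived from 8-concentration IC50 curves.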

[3] = Metabolic stability in rat liver microsomes; format: ADME, microsome
[4] = Metabolic stability in human liver microsomes; format: ADME, microsome
Adenosine receptor A2a [5] = target: T2, Adenosine receptor A2a; test: Antagonist activity at human A2A receptor expressed in HEK293 cell membranes assessed as reduction in CGS-21680-induced cAMP level pretreated for 15 mins followed by CGS-21680 addition measured after 30 mins by HTRF assay; format: functional, cell-based
In short: (§2)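 HTRF-based cAMP functional assay; each compound tested at 12 concentrations, every point in triplicate; Ki given as mean of two independent experiments (n=2).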

[6] = Solubility of the compound at pH 7.4; format: physicochemical; settings: buffer
Homo sapiens [7] = organism: Homo sapiens; test: Selectivity ratio of Ki for displacement of [3H]-MRS-1754 from human A2B receptor expressed in HEK293 cell membranes to Ki for displacement of [3H]ZM241385 from human A2A receptor expressed in HEK293 cell membranes
In short: (§3)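 Radioligand binding used membranes from HEK-293 cells overexpressing each human adenosine receptor isoform. Points were run in triplicate, and 8-concentration IC50 curves were plotted to give Ki. The selectivity value is the Ki at the off-target isoform divided by the Ki at hA2A.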

Adenosine receptor A1 = target: T3, Adenosine receptor A1 (Homo sapiens, UniProt P30542); test: Displacement of [3H]-DPCPX from human A1 receptor expressed in HEK293 cell membranes after 90 mins radioligand binding assay; in short: as §1
T3 sequence (P30542 whole entry): T1 sequence (whole entry)

Adenosine receptor A2a [8] = target: Adenosine receptor A2a (Rattus norvegicus, UniProt P30543); test: Antagonist activity at rat A2A receptor assessed as reduction in CGS-21680-induced cAMP level pretreated for 15 mins followed by CGS-21680 addition measured after 30 mins by HTRF assay; format: functional; in short: as §2
Homo sapiens [9] = organism: Homo sapiens; test: Selectivity ratio of Ki for displacement of [3H]-HEMADO from human A3 receptor expressed in HEK293 cell membranes to Ki for displacement of [3H]ZM241385 from human A2A receptor expressed in HEK293 cell membranes; in short: as §3
Homo sapiens [10] = organism: Homo sapiens; test: Selectivity ratio of Ki for displacement of [3H]-DPCPX from human A1 receptor expressed in HEK293 cell membranes to Ki for displacement of [3H]ZM241385 from human A2A receptor expressed in HEK293 cell membranes; in short: as §3

Sequence of Adenosine receptor A2a (Rattus norvegicus, UniProt P30543) (P30543 whole entry): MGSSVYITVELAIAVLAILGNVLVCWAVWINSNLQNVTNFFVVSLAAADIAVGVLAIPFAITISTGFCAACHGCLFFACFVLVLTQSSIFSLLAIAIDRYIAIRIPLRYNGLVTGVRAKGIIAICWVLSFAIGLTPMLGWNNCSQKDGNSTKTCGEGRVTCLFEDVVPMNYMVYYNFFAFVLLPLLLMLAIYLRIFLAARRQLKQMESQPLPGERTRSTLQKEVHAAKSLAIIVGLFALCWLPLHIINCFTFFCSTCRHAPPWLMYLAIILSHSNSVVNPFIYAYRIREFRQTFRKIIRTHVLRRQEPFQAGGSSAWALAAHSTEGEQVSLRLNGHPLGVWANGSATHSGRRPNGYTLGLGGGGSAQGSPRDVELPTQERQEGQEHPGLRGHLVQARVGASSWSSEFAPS
T2 sequence (P29274 whole entry): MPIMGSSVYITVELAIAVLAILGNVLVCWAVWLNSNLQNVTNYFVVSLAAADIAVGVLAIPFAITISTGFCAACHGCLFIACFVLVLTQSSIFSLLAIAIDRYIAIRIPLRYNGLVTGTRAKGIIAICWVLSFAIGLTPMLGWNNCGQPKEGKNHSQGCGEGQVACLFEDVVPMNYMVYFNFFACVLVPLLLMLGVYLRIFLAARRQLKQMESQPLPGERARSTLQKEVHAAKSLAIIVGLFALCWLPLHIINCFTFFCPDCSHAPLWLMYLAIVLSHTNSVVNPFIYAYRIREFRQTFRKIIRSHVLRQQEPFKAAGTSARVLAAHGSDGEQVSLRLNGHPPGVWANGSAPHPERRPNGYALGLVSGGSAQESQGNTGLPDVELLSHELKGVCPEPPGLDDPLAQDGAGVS

## Cn1c(=O)n(CCN2CCN(c3ccc(OC4CCOC4)cc3)CC2)c2nc(N)n3nc(-c4ccco4)nc3c21 (stereo not given)
[1]
  inhibition: 49%
Adenosine receptor A2a [2]
  Ki: 0.2 nM
[3]
  Stability: Stable
[4]
  Stability: Stable
Adenosine receptor A2a [5]
  Ki: 0.22 nM

## Cn1c(=O)n(CCN2CCN(c3ccc(C#N)c(F)c3)CC2)c2nc(N)n3nc(-c4ccco4)nc3c21
[1]
  inhibition: 50%
Adenosine receptor A2a [2]
  Ki: 0.5 nM
[3]
  Stability: Stable
[4]
  Stability: Stable
Adenosine receptor A2a [5]
  Ki: 0.4 nM

## COCCOc1ccc(N2CCN(CCn3c(=O)n(C)c4c3nc(N)n3nc(-c5ccco5)nc43)CC2)cc1
Adenosine receptor A2a [2]
  Ki: 2 nM
[6]
  solubility: < 6 µM
Homo sapiens [7]
  Ratio Ki: > 3000
Adenosine receptor A1
  Ki: 1700 nM
Adenosine receptor A2a [8]
  Ki: 0.28 nM
[3]
  Stability: Stable
[4]
  Stability: Stable
Adenosine receptor A2a [5]
  Ki: 0.42 nM
Homo sapiens [9]
  Ratio Ki: > 2000
Homo sapiens [10]
  Ratio Ki: 850

## COc1ccc(N2CCN(CCn3c(=O)n(C)c4c3nc(N)n3nc(-c5ccco5)nc43)CC2)cn1
[1]
  inhibition: 61%
Adenosine receptor A2a [2]
  Ki: 4.5 nM
[3]
  Stability: Stable
[4]
  Stability: Stable

## COCCOc1cc(F)c(N2CCN(CCn3c(=O)n(C)c4c3nc(N)n3nc(-c5ccco5)nc43)CC2)cc1F
[1]
  inhibition: 58%
Adenosine receptor A2a [2]
  Ki: 0.9 nM
[3]
  Stability: Stable
[4]
  Stability: Stable
Adenosine receptor A2a [5]
  Ki: 1.2 nM

## Cc1nc2cc(N3CCN(CCn4c(=O)n(C)c5c4nc(N)n4nc(-c6ccco6)nc54)CC3)c(F)cc2o1
[1]
  inhibition: 48%
Adenosine receptor A2a [2]
  Ki: 0.4 nM
Adenosine receptor A2a [8]
  Ki: 0.05 nM
[3]
  Stability: Stable
[4]
  Stability: Stable
Adenosine receptor A2a [5]
  Ki: 0.15 nM

## COc1ccc(N2CCN(CCn3c(=O)n(C)c4c3nc(N)n3nc(-c5ccco5)nc43)CC2)c(F)c1
[1]
  inhibition: 45%
Adenosine receptor A2a [2]
  Ki: 0.4 nM
Adenosine receptor A2a [8]
  Ki: 0.06 nM
[3]
  Stability: Stable
[4]
  Stability: Stable
Adenosine receptor A2a [5]
  Ki: 0.06 nM

## COCCOc1ccc(N2CCN(CCn3c(=O)n(C)c4c3nc(N)n3nc(-c5nccs5)nc43)CC2)cc1
[1]
  inhibition: 19%
Adenosine receptor A2a [2]
  Ki: 6.4 nM
Adenosine receptor A2a [8]
  Ki: 11.1 nM
[3]
  Stability: Stable
[4]
  Stability: Stable
Adenosine receptor A2a [5]
  Ki: 1.2 nM

## Cn1c(=O)n(CCN2CCN(c3nc(C(F)(F)F)cs3)CC2)c2nc(N)n3nc(-c4ccco4)nc3c21
[1]
  inhibition: 58%
Adenosine receptor A2a [2]
  Ki: 1.2 nM
[3]
  Stability: Stable
[4]
  Stability: Stable
Adenosine receptor A2a [5]
  Ki: 0.9 nM

## COCCOc1c(F)cc(N2CCN(CCn3c(=O)n(C)c4c3nc(N)n3nc(-c5ccco5)nc43)CC2)cc1F
[1]
  inhibition: 65%
Adenosine receptor A2a [2]
  Ki: 0.6 nM
[3]
  Stability: Stable
[4]
  Stability: Stable

## COCCOc1cccc(N2CCN(CCn3c(=O)n(C)c4c3nc(N)n3nc(-c5ccco5)nc43)CC2)c1
[1]
  inhibition: 63%
Adenosine receptor A2a [2]
  Ki: 0.5 nM
Adenosine receptor A2a [8]
  Ki: 3.9 nM
[3]
  Stability: Stable
[4]
  Stability: Stable
Adenosine receptor A2a [5]
  Ki: 0.5 nM

## Cn1c(=O)n(CCN2CCN(c3ccc(OC4CC4)cc3)CC2)c2nc(N)n3nc(-c4ccco4)nc3c21
[1]
  inhibition: 50%
Adenosine receptor A2a [2]
  Ki: 0.3 nM
[3]
  Stability: Stable
[4]
  Stability: Stable
Adenosine receptor A2a [5]
  Ki: 0.25 nM

## Cc1ccc(N2CCN(CCn3c(=O)n(C)c4c3nc(N)n3nc(-c5ccco5)nc43)CC2)nc1
[1]
  inhibition: 61%
Adenosine receptor A2a [2]
  Ki: 1.7 nM
Adenosine receptor A2a [8]
  Ki: 0.65 nM
[3]
  Stability: Stable
[4]
  Stability: Stable
Adenosine receptor A2a [5]
  Ki: 0.4 nM

## COCC(C)(C)Oc1ccc(N2CCN(CCn3c(=O)n(C)c4c3nc(N)n3nc(-c5ccco5)nc43)CC2)cc1
[1]
  inhibition: 36%
Adenosine receptor A2a [2]
  Ki: 0.5 nM
Adenosine receptor A2a [8]
  Ki: 0.72 nM
[3]
  Stability: Stable
[4]
  Stability: Stable
Adenosine receptor A2a [5]
  Ki: 2.1 nM

## Cn1c(=O)n(CCN2CCN(c3ccc(OC(F)F)cc3)CC2)c2nc(N)n3nc(-c4ccco4)nc3c21
[1]
  inhibition: 34%
Adenosine receptor A2a [2]
  Ki: 1.9 nM
Adenosine receptor A2a [8]
  Ki: 1.07 nM
[3]
  Stability: Stable
[4]
  Stability: Stable
Adenosine receptor A2a [5]
  Ki: 0.27 nM

## Cn1c(=O)n(CCN2CCN(c3ccc(OC4CCOCC4)cc3)CC2)c2nc(N)n3nc(-c4ccco4)nc3c21
[1]
  inhibition: 56%
Adenosine receptor A2a [2]
  Ki: 0.3 nM
[3]
  Stability: Stable
[4]
  Stability: Stable
Adenosine receptor A2a [5]
  Ki: 0.26 nM

## COCCOc1ccc(N2CCN(CCn3c(=O)n(C)c4c3nc(N)n3nc(-c5ccco5)nc43)CC2)cc1F
[1]
  inhibition: 68%
Adenosine receptor A2a [2]
  Ki: 0.7 nM
[3]
  Stability: Stable
[4]
  Stability: Stable

## COCC(C)Oc1ccc(N2CCN(CCn3c(=O)n(C)c4c3nc(N)n3nc(-c5ccco5)nc43)CC2)cc1 (stereo not given)
[1]
  inhibition: 56%
Adenosine receptor A2a [2]
  Ki: 0.4 nM
Adenosine receptor A2a [8]
  Ki: 0.42 nM
[3]
  Stability: Stable
[4]
  Stability: Stable
Adenosine receptor A2a [5]
  Ki: 1.5 nM

## Cn1c(=O)n(CCN2CCN(c3ccc(C#N)cc3)CC2)c2nc(N)n3nc(-c4ccco4)nc3c21
Adenosine receptor A2a [2]
  Ki: 0.6 nM
[6]
  solubility: < 2 µM
Homo sapiens [7]
  Ratio Ki: > 8000
Adenosine receptor A1
  Ki: 5000 nM
Adenosine receptor A2a [8]
  Ki: 1.15 nM
[3]
  Stability: Stable
[4]
  Stability: Stable
Adenosine receptor A2a [5]
  Ki: 0.3 nM
Homo sapiens [9]
  Ratio Ki: > 8000
Homo sapiens [10]
  Ratio Ki: > 8000

## Cc1ccc(N2CCN(CCn3c(=O)n(C)c4c3nc(N)n3nc(-c5ccco5)nc43)CC2)cc1
[1]
  inhibition: 45%
Adenosine receptor A2a [2]
  Ki: 1.4 nM
Adenosine receptor A2a [8]
  Ki: 0.74 nM
[3]
  Stability: Stable
[4]
  Stability: Stable
Adenosine receptor A2a [5]
  Ki: 1.1 nM

## Cn1c(=O)n(CCN2CCN(c3ccc(OCCOC4CC4)cc3)CC2)c2nc(N)n3nc(-c4ccco4)nc3c21
[1]
  inhibition: 66%
Adenosine receptor A2a [2]
  Ki: 2 nM
[3]
  Stability: Stable
[4]
  Stability: Stable

## COc1ccc(N2CCN(CCn3c(=O)n(C)c4c3nc(N)n3nc(-c5ccco5)nc43)CC2)cc1
[1]
  inhibition: 58%
Adenosine receptor A2a [2]
  Ki: 1 nM
Adenosine receptor A2a [8]
  Ki: 0.58 nM
[3]
  Stability: Stable
[4]
  Stability: Stable
Adenosine receptor A2a [5]
  Ki: 0.21 nM

## Cn1c(=O)n(CCN2CCN(c3ccc(C(F)(F)F)cc3)CC2)c2nc(N)n3nc(-c4ccco4)nc3c21
[1]
  inhibition: 57%
Adenosine receptor A2a [2]
  Ki: 3.1 nM
[3]
  Stability: Stable
[4]
  Stability: Stable

## Cn1c(=O)n(CCN2CCN(c3ccc(F)cc3F)CC2)c2nc(N)n3nc(-c4ccco4)nc3c21
[1]
  inhibition: 32%
Adenosine receptor A2a [2]
  Ki: 1 nM
[3]
  Stability: Stable
[4]
  Stability: Stable
Adenosine receptor A2a [5]
  Ki: 0.07 nM
